In ChEMBL document CHEMBL3627690, “Scaffold-Hopping and Structure-Based Discovery of Potent, Selective, And Brain Penetrant N-(1H-Pyrazol-3-yl)pyridin-2-amine Inhibitors of Dual Leucine Zipper Kinase (DLK, MAP3K12)” (J Med Chem, 2015):

Columns and labels:
[1] = target: MAP kinase-activated protein kinase 2 (Homo sapiens) (UniProt P49137); assay: Inhibition of MAPKAPK2 (unknown origin) at 1 uM by FRET method
Summary of the method: (§1)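 SelectScreen panel of 58 kinases, each tested at a single 1 µM compound concentration. Read-out was Z′-LYTE FRET of labeled peptide phosphorylation, run by the vendor's protocols, reported as percent inhibition.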

[2] = Oral bioavailability in […] rat at 1 or 5 mg/kg; format: ADME, organism-based; conditions: in vivo
Summary of the method: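 Rat PK: iv dosing at 0.4 or 1 mg/kg as a 60% PEG solution, po dosing at 1 or 5 mg/kg as an aqueous suspension with 1% methylcellulose.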

[3] = target: cAMP-dependent protein kinase (PKA) (Homo sapiens) (UniProt P22694+P17612+P22612); assay: Inhibition of PKA (unknown origin) at 1 uM by FRET method; format: protein assay
Summary of the method: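 Single-point screen at 1 uM against a panel of 58 representative kinases. Readout was labeled-peptide phosphorylation by FRET (Z′-LYTE), using the vendor's protocols.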

[4] = target: Casein kinase I isoform gamma-2 (Homo sapiens) (UniProt P78368); assay: Inhibition of CK1gamma2 (unknown origin) at 1 uM by FRET method; summary of the method: as §1
[5] = target: Proto-oncogene tyrosine-protein kinase Src (Homo sapiens, UniProt P12931); conditions: 1 uM
Proto-oncogene tyrosine-protein kinase Src, sequence (P12931 2-536 limits assumed): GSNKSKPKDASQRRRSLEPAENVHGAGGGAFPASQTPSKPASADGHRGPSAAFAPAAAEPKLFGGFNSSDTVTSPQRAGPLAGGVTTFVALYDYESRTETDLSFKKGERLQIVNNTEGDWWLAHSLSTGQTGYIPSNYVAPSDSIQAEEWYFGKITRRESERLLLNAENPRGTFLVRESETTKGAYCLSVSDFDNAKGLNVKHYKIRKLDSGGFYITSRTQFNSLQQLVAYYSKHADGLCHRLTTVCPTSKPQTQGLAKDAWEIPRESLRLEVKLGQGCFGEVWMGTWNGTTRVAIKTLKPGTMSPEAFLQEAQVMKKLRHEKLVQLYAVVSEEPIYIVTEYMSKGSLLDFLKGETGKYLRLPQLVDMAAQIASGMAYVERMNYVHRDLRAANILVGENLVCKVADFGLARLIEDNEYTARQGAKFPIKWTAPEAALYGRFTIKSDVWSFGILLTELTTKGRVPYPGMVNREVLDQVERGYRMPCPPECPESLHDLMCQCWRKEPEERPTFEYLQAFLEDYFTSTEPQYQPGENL

MAP kinase-activated protein kinase 2 (Homo sapiens), sequence (P49137 whole entry, looked up): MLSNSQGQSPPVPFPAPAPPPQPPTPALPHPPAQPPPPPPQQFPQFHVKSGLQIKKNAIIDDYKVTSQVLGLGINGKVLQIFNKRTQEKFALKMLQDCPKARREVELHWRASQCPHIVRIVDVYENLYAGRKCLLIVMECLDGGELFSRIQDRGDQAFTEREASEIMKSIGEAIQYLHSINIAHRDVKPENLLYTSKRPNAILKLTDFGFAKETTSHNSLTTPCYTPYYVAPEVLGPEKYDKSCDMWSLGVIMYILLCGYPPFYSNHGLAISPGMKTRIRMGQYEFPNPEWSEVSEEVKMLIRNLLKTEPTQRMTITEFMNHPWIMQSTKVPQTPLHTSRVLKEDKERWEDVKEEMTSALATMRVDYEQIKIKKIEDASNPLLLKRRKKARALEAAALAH
Casein kinase I isoform gamma-2 (Homo sapiens), sequence (P78368 whole entry, looked up, canonical isoform): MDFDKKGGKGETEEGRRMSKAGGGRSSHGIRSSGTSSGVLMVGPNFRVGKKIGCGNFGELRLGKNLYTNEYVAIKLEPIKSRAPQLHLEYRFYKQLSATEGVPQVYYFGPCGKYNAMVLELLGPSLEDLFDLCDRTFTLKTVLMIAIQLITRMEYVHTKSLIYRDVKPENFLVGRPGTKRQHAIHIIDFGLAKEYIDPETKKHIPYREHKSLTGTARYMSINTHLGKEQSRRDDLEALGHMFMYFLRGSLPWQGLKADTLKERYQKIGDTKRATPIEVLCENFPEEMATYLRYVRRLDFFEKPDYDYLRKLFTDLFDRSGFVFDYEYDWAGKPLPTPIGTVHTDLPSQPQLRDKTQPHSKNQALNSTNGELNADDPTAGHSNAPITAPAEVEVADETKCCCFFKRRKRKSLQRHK

Work on N#Cc1ccnc(Nc2cc(C3CCN(C4COC4)CC3)n(C3CCCC3)n2)c1 yielded an inhibition [1] of 6.7%, a bioavailability [2] of 58% and an inhibition [3] of 4%. The inhibition [4] was 1.8% and the inhibition [5] was 55.4%.
